Results from different studies.
Lines come from different studies, so protocols differ.
Target: Aurora kinase A (AURKA, Homo sapiens, UniProt O14965)
Residues used in one study (O14965 1-403): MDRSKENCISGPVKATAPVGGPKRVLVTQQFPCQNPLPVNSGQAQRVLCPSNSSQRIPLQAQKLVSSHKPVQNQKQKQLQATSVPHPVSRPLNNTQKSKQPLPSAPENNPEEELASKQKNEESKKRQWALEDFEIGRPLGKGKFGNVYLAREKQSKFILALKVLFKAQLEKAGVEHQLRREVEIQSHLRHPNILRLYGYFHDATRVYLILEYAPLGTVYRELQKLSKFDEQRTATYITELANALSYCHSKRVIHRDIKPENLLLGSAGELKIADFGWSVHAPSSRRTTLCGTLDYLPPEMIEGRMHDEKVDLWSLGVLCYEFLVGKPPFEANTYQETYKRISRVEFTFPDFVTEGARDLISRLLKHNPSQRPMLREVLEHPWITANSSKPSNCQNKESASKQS

C[C@@H]1CN(c2ccc3ncc(-c4ccc5[nH]nc(C6CC6)c5c4)n3n2)C[C@H](C)O1 gave a remaining binding of 85% (binding; competition with immobilised ligand; 0.5 µM).
With CNC(=O)[C@@H]1CC[C@@H](n2c(-c3ccc4cnccc4c3)nc3ccc(C(=O)NCc4cccc(C(N)=O)c4)cc32)C1 the remaining binding was 100% (binding; competition with immobilised ligand; 1 µM).
The remaining binding of Nc1cnc(N2CCc3cc(S(=O)(=O)Nc4c(F)cc(Cl)cc4F)cc(N4CCCC4=O)c32)nc1 is reported as 100% (cell-free assay; competition with immobilised ligand; 1 µM).
For CN(c1nccc(-c2cnn3ncccc23)n1)C1CC1, the remaining binding was 84% (binding; 1 µM).
COc1cc(-c2cn(C3CCc4ccccc4N(CC(F)(F)F)C3=O)nn2)ccc1-n1ccc(C)n1 (stereo not shown) has a remaining binding of 58% (cell-free assay; competition with immobilised ligand; 1 µM).
c1cncc(-c2cccc(Nc3nccc(NC4CCCCC4)n3)c2)c1 has a remaining binding of 5.9% (binding; competition with immobilised ligand; 10 µM).
The remaining binding of CN(C)c1nccc(-c2cnc3ncccn23)n1 is reported as 49% (binding; 1 µM).
With FC(F)(F)Oc1cccc(-c2cnc3ccc(-c4ccncc4)nn23)c1 the remaining binding was 91% (cell-free assay; competition with immobilised ligand; 5 µM).
COc1ncc2cc3ccccc3nc2c1C#N gave a remaining binding of 100% (cell-free assay; competition with immobilised ligand; 5 µM).
For O=C(NCc1ncc(C(F)(F)F)cc1Cl)c1ccc2c(c1)C1(CCS(=O)(=O)CC1)[C@@H](C1CC1)N2S(=O)(=O)c1ccc(F)cc1, the remaining binding was 81% (cell-free assay; competition with immobilised ligand; 1 µM).
With COc1cc(C(=O)N2CCC(N3CCN(C)CC3)CC2)ccc1Nc1ncc2c(n1)N(C)c1ccccc1C(=O)N2C the remaining binding was 1.2% (binding; competition with immobilised ligand; 10 µM).
With O=C(Nc1cccnn1)N1CC(C/C=C/c2cncc(Oc3ccc(C(F)(F)F)cn3)n2)C1 the remaining binding was 100% (cell-free assay; competition with immobilised ligand; 1 µM).
With C[C@@H]1CCN(c2nccc(-c3cnn4ncccc34)n2)C1 the remaining binding was 92% (binding; 1 µM).
O=C(NCC1CCOCC1)c1n[nH]cc1NC(=O)c1c(F)cccc1F has a remaining binding of 87% (binding; competition with immobilised ligand; 1 µM).
O=C(c1ccc(Nc2ncc(Cl)c(-c3cc4ccccc4s3)n2)cc1)N1CCC(N2CCCC2)CC1 gave a remaining binding of 9.2% (binding; competition with immobilised ligand; 1 µM).
For CS(=O)(=O)NCC[C@H](NC(=O)c1cncc2c1cnn2-c1ccc(F)cc1)c1ccnc(S(C)(=O)=O)c1, the remaining binding was 100% (cell-free assay; competition with immobilised ligand; 1 µM).
F[C@@H]1CCN(c2nccc(-c3cnn4ncccc34)n2)C1 gave a remaining binding of 91% (binding; 1 µM).
The remaining binding of CCC(=O)N[C@H]1CC[C@@H](C(=O)N(C)c2ccc(-c3nc4ccccc4o3)cc2)C1 is reported as 43% (cell-free assay; competition with immobilised ligand; 1 µM).
For O=C(c1ccc(Nc2nccc(-c3cc4ccccc4s3)n2)cc1)N1CCC(N2CCCC2)CC1, the remaining binding was 33% (binding; competition with immobilised ligand; 1 µM).
The remaining binding of N[C@H]1CCN(c2nccc(-c3cnn4ncccc34)n2)C1 is reported as 97% (binding; 1 µM).
The remaining binding of C[C@H](c1ccc(F)cc1)N(Cc1cccc(C(=O)O)c1)C(=O)c1cnc2ccccc2c1 is reported as 100% (cell-free assay; competition with immobilised ligand; 1 µM).
For CC(C)(C)c1ccc(-c2nc(CBr)nn2-c2cccc(O)c2)cc1, the remaining binding was 91% (cell-free assay; competition with immobilised ligand; 10 µM).
For CSc1cccnc1N1CCN(Cc2nc3ccccc3[nH]2)CC1, the remaining binding was 74% (cell-free assay; competition with immobilised ligand; 1 µM).
For Cc1cnc(Nc2ccc(C(=O)N3CCC(N4CCCC4)CC3)cc2)nc1-c1cc2ccccc2s1, the remaining binding was 2% (binding; competition with immobilised ligand; 1 µM).
With CN(C)c1ncc(F)c(-c2cnn3ncccc23)n1 the remaining binding was 100% (binding; 1 µM).
